What was measured:
[1] = folding enthalpy; higher = less favourable; fluorescence melt of hairpins on a sequencing array, two-state fit; conditions: sodium 0.088 M
Method in brief: (§1)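 Bootstrapped two-state fits yielded melting temperature and folding enthalpy for library hairpins. Cy3 fluorescence, with annealed Cy3 and quencher oligos, was imaged on a sequenced MiSeq flow cell in 50 mM Na-HEPES pH 8.0, 25 mM NaCl in 2.5 °C steps up to 60 °C, and normalised to pre-quench Cy3 and to control constructs. Four replicates were combined by inverse variance, and fitted temperatures were raised by 9.35 °C to match UV melts.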

[2] = melting temperature; fluorescence melt of hairpins on a sequencing array, two-state fit, raised by 9.35 °C to match UV melts; conditions: sodium 0.088 M
Method in brief: as §1

| Sequence | folding enthalpy [1] [kcal/mol] | Tm [2] [°C] |
| --- | --- | --- |
| GACCGTGGAAACATGGTC ((((.((....)).)))) | -43.2 | 54.2 |
| GACCGTGGAAACGTGGTC ((((..(....)..)))) | -23.6 | 45.5 |
| GACCTCCGAAAGGAGTC (((.(((....)))))) | -15.3 | 49.2 |
| GACCTCCGAAAGGATGTC (((.(((....))).))) | -32.4 | 47.3 |
| GACCTGCCGAAAGGCGTC (((..(((....)))))) | -9.15 | 29.3 |
| GACCTGCGAAAGCAAGTC (((.(((....))).))) | -25.3 | 47.1 |
| GACCTGGCGAAAGCCGTC (((..(((....)))))) | -5.62 | 34.9 |
| GACCTTGGAAACAAAGTC (((.(((....))).))) | -20.3 | 26 |
| GACCTTGGAAACAAGACC (..((((....))))..) | -10.9 | 20 |
| GACCTTGGAAACAAGATC ((.((((....)))).)) | -21 | 30.6 |
| GACGAAACGAAAGTTGTC (((..(((....)))))) | -19.6 | 35 |
| GACGAACGAAAGTTGGTC (((.(((....))).))) | -36.7 | 48.8 |
| GACGAAGGAAACTCCGTC ((((.((....)).)))) | -26.2 | 37.7 |
| GACGACCGAAAGGTGGTC (((.(((....))).))) | -34.8 | 56 |
| GACGACCGAAAGGTTGTC (((.(((....))).))) | -42.3 | 63.4 |
| GACGACGAAAGTCCGTC ((((((....))).))) | -29.9 | 53.4 |
| GACGACGAAAGTCCTGTC ((((((....)))..))) | -16.4 | 31.4 |
| GACGACGAAAGTCGAGTC ((((((....)))..))) | -10.5 | 39.7 |
| GACGACGAAAGTCGGTC ((((((....))).))) | -12.2 | 60.3 |
| GACGACGAAAGTCTGTC ((((((....))).))) | -24.4 | 51.4 |
| GACGACGGAAACGCCGTC ((((.((....)).)))) | -31.4 | 56.4 |
| GACGACGGAAACGTCATC ((.((((....)))).)) | -15.7 | 38.8 |
| GACGAGACGAAAGTCGTC (((..(((....)))))) | -13.8 | 49 |

| Sequence | folding enthalpy [1] [kcal/mol] | Tm [2] [°C] |
| --- | --- | --- |
| GACGAGCCGAAAGGCGTC (((..(((....)))))) | -8.53 | 42.3 |
| GACGAGCGAAAGCTGGTC (((.(((....))).))) | -31.2 | 54.8 |
| GACGAGCGAAAGCTTGTC (((.(((....))).))) | -36.8 | 61.2 |
| GACGAGGAAACTCGTC ((((((....)))))) | -41.1 | 61.2 |
| GACGATGGAAACACCGTC ((((.((....)).)))) | -29.6 | 45.4 |
| GACGATGGAAACATCGCC (.(((((....))))).) | -17.9 | 47.3 |
| GACGCACGAAAGTGAGTC (((.(((....))).))) | -40 | 60 |
| GACGCACGAAAGTGGGTC (((.(((....))).))) | -35.3 | 63.9 |
| GACGCACGAAAGTGGTC (((.(((....)))))) | -16.9 | 51.7 |
| GACGCCCGAAAGGGGTC (((.(((....)))))) | -17.1 | 55.6 |
| GACGCCCGAAAGGGTGTC (((.(((....))).))) | -35.5 | 69.3 |
| GACGCCGAAAGGCAGGTC ((((((....)))..))) | -16.2 | 52.1 |
| GACGCCGAAAGGCAGTC ((((((....))).))) | -18.2 | 63.7 |
| GACGCCGAAAGGCGGTC ((((((....))).))) | -9.77 | 64.9 |
| GACGCCGAAAGGCTTGTC ((((((....)))..))) | -13.5 | 41.1 |
| GACGCCGGAAACGGCATC ((.((((....)))).)) | -11.4 | 43.4 |
| GACGCGGGAAACCGCACC (..((((....))))..) | -8.05 | 32.2 |
| GACGCGGGAAACCGCGCC (.(((((....))))).) | -11.8 | 55 |
| GACGCTGGAAACAACGCC (.((.((....)).)).) | -12.6 | 28.2 |
| GACGGACGAAAGTCGGTC (((.(((....))).))) | -35.2 | 58.1 |
| GACGGAGGAAACTCCACC (..((((....))))..) | -10.4 | 26.4 |
| GACGGAGGAAACTCCGTC (((((((....))))))) | -36.1 | 67.8 |
| GACGGAGGAAACTTCGTC ((((.((....)).)))) | -42.1 | 49.6 |

| Sequence | folding enthalpy [1] [kcal/mol] | Tm [2] [°C] |
| --- | --- | --- |
| GACGGCCGAAAGGCAGTC (((.(((....))).))) | -26.2 | 68.8 |
| GACGGCGAAAGCCAAGTC ((((((....)))..))) | -18.5 | 49 |
| GACGGCGAAAGCCACGTC ((((((....)))..))) | -15.3 | 49.8 |
| GACGGCGAAAGCCATGTC ((((((....)))..))) | -13.3 | 45.2 |
| GACGGCGAAAGCCCGTC ((((((....))).))) | -24.7 | 65.4 |
| GACGGCGAAAGCCGCGTC ((((((....)))..))) | -8.52 | 50.9 |
| GACGGGAAACCGTC (((((....))))) | -29 | 58.6 |
| GACGGGCCGAAAGGCGTC (((..(((....)))))) | -15 | 48.8 |
| GACGGGCGAAAGCCTGTC (((.(((....))).))) | -26.2 | 67.3 |
| GACGGGGGAAACCCCACC (..((((....))))..) | -7.44 | 30.3 |
| GACGGTCCGAAAGGAGTC (((..(((....)))))) | -14.2 | 34.2 |
| GACGGTGGAAACGTCGTC ((((..(....)..)))) | -31.6 | 54.8 |
| GACGTAACGAAAGTTGTC (((..(((....)))))) | -25 | 37.5 |
| GACGTAGGAAACTACATC ((.((((....)))).)) | -13.1 | 28.4 |
| GACGTAGGAAACTACGCC (.(((((....))))).) | -16.6 | 43.6 |
| GACGTCCGAAAGGAAGTC (((.(((....))).))) | -34.7 | 54.7 |
| GACGTCCGAAAGGATGTC (((.(((....))).))) | -42.9 | 60.1 |
| GACGTCGGAAACAACGTC (((((.(....).))))) | -30.5 | 45.2 |
| GACGTGCGAAAGCAGTC (((.(((....)))))) | -21.6 | 54.9 |
| GACGTTACGAAAGTAGTC (((..(((....)))))) | -27.2 | 44.2 |
| GACGTTCCGAAAGGAGTC (((..(((....)))))) | -17 | 36.6 |
| GACGTTGGAAACAACGCC (.(((((....))))).) | -12.4 | 48.8 |
| GACTAAACGAAAGTTGTC (((..(((....)))))) | -19.6 | 34.9 |

| Sequence | folding enthalpy [1] [kcal/mol] | Tm [2] [°C] |
| --- | --- | --- |
| GACTAAGGAAACCTAGTC (((((.(....).))))) | -25.7 | 35.6 |
| GACTACCGAAAGGTTGTC (((.(((....))).))) | -31.3 | 53.1 |
| GACTACGAAAGTAAGTC ((((((....))).))) | -29.4 | 47.1 |
| GACTACGAAAGTACGTC ((((((....))).))) | -25.7 | 43.3 |
| GACTACGAAAGTAGAGTC ((((((....)))..))) | -13.7 | 34.7 |
| GACTACGAAAGTAGGGTC ((((((....)))..))) | -16.5 | 46.7 |
| GACTACGAAAGTAGTGTC ((((((....)))..))) | -15.4 | 50.4 |
| GACTACGCGAAAGCGGTC (((..(((....)))))) | -15.1 | 38 |
| GACTACGGAAACGCAGTC ((((.((....)).)))) | -28.3 | 42.1 |
| GACTAGAAATAGTC (((((....))))) | -15.7 | 37.6 |
| GACTAGCGAAAGCTTGTC (((.(((....))).))) | -31.3 | 54.7 |
| GACTAGGGAAACCTAGCC (.(((((....))))).) | -19.7 | 38.4 |
| GACTATACGAAAGTAGTC (((..(((....)))))) | -24.4 | 34.1 |
| GACTATGGAAACACAGTC ((((.((....)).)))) | -19.1 | 33 |
| GACTCAGGAAACTGAGTC (((((((....))))))) | -46 | 60.8 |
| GACTCCGAAAGGAAGTC ((((((....))).))) | -28.8 | 52.4 |
| GACTCCGAAAGGACCGTC ((((((....)))..))) | -13.8 | 29.7 |
| GACTCCGAAAGGAGGTC ((((((....))).))) | -13.5 | 56.2 |
| GACTCCGAAAGGATGGTC ((((((....)))..))) | -21.7 | 39.4 |
| GACTCCGAAAGGATTGTC ((((((....)))..))) | -16.3 | 36.8 |
| GACTCGCGAAAGCGGTC (((.(((....)))))) | -14.3 | 51.8 |
| GACTCGGGAAACTGAGTC (((((.(....).))))) | -37.2 | 52.7 |
